M4 antag – antagonists of human muscarinic M4 receptor (CHRM4) | hit rate 0.73% among 360,000 | inhibition, % at 3 µM | AID 624125 | CHO-hM4 cells, ACh EC80, Fluo-8 calcium fluorescence | P08173;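 active means inhibition above its plate's cutoff, the mean inhibition of sample wells plus 3 SD, cut at about 27% in these data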;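 further: 0% = acetylcholine EC80 with DMSO and 100% = DMSO without agonist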
CHRM5 agonist – agonists of human muscarinic M5 receptor (CHRM5); activation, % at 3 µM; AID 624037; CHO-K1 hM5 cells, Fluo-8 calcium fluorescence; 0% DMSO wells, 100% maximal acetylcholine response; P08912; hit rate 0.19% among 360,000;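 active means activation above the run's mean over test compounds plus 3 SD, cut at about 23% in these data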;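 further: signal is peak over basal fluorescence ratio across the kinetic read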
Target sequence (P08912 whole entry, looked up): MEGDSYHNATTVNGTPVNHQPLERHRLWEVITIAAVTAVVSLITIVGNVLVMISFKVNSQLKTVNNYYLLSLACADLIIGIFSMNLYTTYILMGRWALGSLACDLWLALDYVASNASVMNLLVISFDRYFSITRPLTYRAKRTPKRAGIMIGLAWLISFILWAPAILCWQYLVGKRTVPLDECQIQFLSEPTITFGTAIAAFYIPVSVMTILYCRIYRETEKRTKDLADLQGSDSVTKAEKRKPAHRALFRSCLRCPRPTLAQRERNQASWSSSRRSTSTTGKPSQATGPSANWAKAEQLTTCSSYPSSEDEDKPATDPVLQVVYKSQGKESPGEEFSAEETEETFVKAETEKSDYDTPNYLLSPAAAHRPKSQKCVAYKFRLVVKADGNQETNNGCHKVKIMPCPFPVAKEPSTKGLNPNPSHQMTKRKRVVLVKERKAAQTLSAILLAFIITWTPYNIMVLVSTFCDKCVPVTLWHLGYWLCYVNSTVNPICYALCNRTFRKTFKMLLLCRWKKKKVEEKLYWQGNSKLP
CHRM5 antagonist – antagonists of human muscarinic M5 receptor (CHRM5) | AID 624040 | P08912 | hit rate 0.59% among 360,000 | CHO-hM5 cells, Fluo-8 calcium fluorescence, ACh EC80 | inhibition, % at 3 µM;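 active means inhibition above a per-plate cutoff, the mean of that plate's test compounds plus 3 SD, cut at about 27% in these data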;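 further: 0% = acetylcholine EC80 with DMSO and 100% = DMSO without agonist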
CHRM5 PAM – CHRM5 positive allosteric modulation. P08912. CHO-K1 hM5, Fluo-8 calcium, ACh EC20 PAM; 0% = ACh EC20, 100% = ACh EC100. activation, % at 3 µM. hit rate 0.3% among 360,000. AID 624038;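 active means activation above the run cutoff, the mean activation of all test compounds plus 3 SD, cut at about 18% in these data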
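Test system: CHO-K1 hM5 cells / Doses: single-point, 3 µM nominal / Times: Post-acetylcholine fluorescence recording 140 s / Technique: Fluo-8 calcium fluorescence / Measure: Max/basal fluorescence ratio as % of EC20–EC100 ACh window / Benchmarks: low control EC20 acetylcholine (0%), high control EC100 acetylcholine (100%) / Replicates: one well per compound, no replicates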
CHRM4 agonist – agonists of human muscarinic M4 receptor (CHRM4); P08173; CHO-K1 hM4/Gqi5, Fluo-8 calcium fluorescence; vehicle 0%, full acetylcholine response 100%; activation, % at 3 µM; hit rate 0.14% among 360,000; AID 624127;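 active means activation above the run mean over all test wells plus 3 SD, cut at about 32% in these data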;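 further: peak over basal fluorescence ratio per well then scaled between controls; 0% = DMSO wells and 100% = acetylcholine at EC100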
M4 PAM – CHRM4 positive allosteric modulation. P08173. CHO-K1 hM4/Gqi5, Fluo-8 calcium fluorescence, ACh EC20; 0% = ACh EC20, 100% = maximal ACh. activation, % at 3 µM. hit rate 0.4% among 360,000;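 active means activation above its plate's cutoff, the mean activation of sample wells plus 3 SD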
Starred values were filed as active, the others as inactive. This is a sample that favours compounds with a hit; in the whole collection about 1.8% have one here.

SMILES	M4 antag	CHRM5 agonist	CHRM5 antagonist	CHRM5 PAM	CHRM4 agonist	M4 PAM
O=C(Nc1ccc(F)cc1F)c1ccc(S(=O)(=O)NCc2ccco2)cc1	11	0	6	0	3	-4
CC(NC(=O)C1CCC(C(C)(C)C)CC1)C(c1ccccc1)N1CCOCC1 (stereo not drawn)	6	-2	-1	-2	-1	-6
COc1ccc(CNC(=O)C2(C)Cc3c(-c4cccc(C(N)=O)c4)ccnc3O2)cc1OC (stereo not drawn)	1	-1	0	1	-1	8
Nc1nc(Nc2ccccc2F)nc(NCc2ccccc2)c1[N+](=O)[O-]	-8	6	-5	19*	-1	6
CC(C)(C)CN1CCC(Oc2cccc(C(=O)N3CCNC(=O)C3(C)C)c2)CC1	24	-11	31*	-10	1	-14
COc1ccc(C(=O)NNC(=S)NC(=O)c2ccc(OC)cc2)cc1	9	20	12	-13	54*	-13
Cc1sc2ncnc(N3CCC(C(=O)Nc4ccc(Br)cc4Br)CC3)c2c1C	-5	2	-2	0	0	22*
COCCOC(=O)c1c(N)n(CCCN2CCOCC2)c2nc3ccccc3nc12	10	4	-6	19*	1	10
CCS(=O)(=O)N1CCN(c2ncnc3sc(C)c(C)c23)CC1	-9	0	6	9	8	21*
CN(C)/C=C/c1onc(-c2c(F)cccc2Cl)c1C#N	0	3	10	28*	0	12
O=C(O)CC(NC(=O)C(c1ccccc1)c1ccccc1)c1cccc([N+](=O)[O-])c1 (stereo not drawn)	-7	2	-1	10	0	4
CCCC(CCC)C(=O)OC1C[C@H]2CC[C@@H](C1)[N+]2(C)C (stereo partly drawn)	99*	-1	98*	-18	0	-18
C[C@H](CO)N1C[C@H](C)[C@@H](CN(C)C(=O)Nc2ccc3c(c2)OCO3)Oc2c(NC(=O)Nc3ccc(C(F)(F)F)cc3)cccc2C1=O	30*	7	17	-35	31	-7
Cc1ccc(S(=O)(=O)N(C)C[C@H]2OCCCC[C@@H](C)Oc3ccc(N(C)C)cc3C(=O)N([C@H](C)CO)C[C@@H]2C)cc1	-4	0	-1	0	0	1
CCN(CC(=O)Nc1c(F)cccc1F)C(=O)/C=C/c1ccc(C)cc1	-25	-1	-3	2	1	3
CC(C)OCCCNC(=S)N1CCC(C(=O)c2ccc(F)cc2)CC1	-8	3	18	-5	4	2
CC1(C)Cc2c(c(N3CCOCC3)nc3sc(C(=O)Nc4cccc(Cl)c4)c(N)c23)CO1	-5	-1	-12	13	2	18*
COc1cccc(C(C(=O)NC2CCCC2)N(C(=O)c2csnn2)C2CC2)c1 (stereo not drawn)	7	0	14	2	0	-3
COCCn1c(SCC(=O)Nc2cc(C)on2)nc2c(c1=O)SC(C)C2 (stereo not drawn)	5	-2	2	9	1	4
C=C(C)C(=O)OCC(O)COc1ccc(C(C)(C)c2ccc(OCC(O)COC(=O)C(=C)C)cc2)cc1 (stereo not drawn)	32*	12	27*	-17	26	-14
CCN(CC)c1ccc(C=C2C(=O)OC3(CCCCC3)OC2=O)cc1	-3	-3	10	-2	0	9
CC1CCCN(S(=O)(=O)c2ccc(Cl)s2)C1 (stereo not drawn)	-22	-5	6	19*	-1	1
CCn1c(SCC(=O)N2CCCC2)nc2c(c1=O)SC(C)C2 (stereo not drawn)	84*	0	4	-14	-1	-16
NC(=O)c1ccnc2c(O)cccc12	2	1	-1	-2	3	9
O=C(Nc1cccc(C(=O)Nc2ccc(Br)cc2)c1)c1ccccc1	17	-2	31*	-24	20	-12
SMILES	M4 antag	CHRM5 agonist	CHRM5 antagonist	CHRM5 PAM	CHRM4 agonist	M4 PAM
O=C(COC(=O)c1cc(Cl)cc(Cl)c1)NCc1ccco1	7	1	3	4	0	1
O=C(O)C1CCCN1S(=O)(=O)c1ccccc1 (stereo not drawn)	-7	1	-9	26*	2	39*
COc1cc(OC)nc(NC(=O)CSc2nnc(-c3ccccc3)n2C2CCCCC2)n1	-6	0	15	25*	2	7
O=C(CCCN1C(=O)c2ccccc2C1=O)Nc1ccc(S(=O)(=O)N2CCOCC2)cc1	28*	-4	7	-6	2	11
CN1CCN(CC#CCC(O)(c2ccccc2)c2ccccc2)CC1	0	-3	-11	8	1	6
O=C(N/N=C\c1cn(-c2ccccc2)nc1-c1ccccc1)c1ccc(Br)o1	27*	-4	14	-9	9	27
COc1ccccc1CNc1nc2cc(-c3ccsc3)sc2c(=O)n1C	4	-1	6	-3	4	0
COc1cccc(CNC(=O)c2nnn(CC(=O)Nc3ccc4c(c3)OCO4)c2N)c1	9	2	9	-1	1	-12
CCc1c(C)nc2ncnn2c1NCCc1ccc(OC)c(OC)c1	-2	1	13	-6	3	-2
Cc1cc(C(=O)CSc2nnc(-c3ccccc3)n2-c2ccccc2)c(C)n1-c1ncn[nH]1	-4	6	-2	0	0	26*
Cc1nc2cc(NC(=O)N3CCN(c4ccccn4)CC3)ccc2o1	5	1	-2	-3	1	-4
Nc1[nH]c(C(=O)c2ccccc2)c(-c2ccncc2)c1C(=O)NCCc1c[nH]c2ccccc12	-3	3	-4	-5	9	-4
CCOc1ccccc1C(O)C1=CC(=O)c2ccccc2C1=O (stereo not drawn)	0	3	12	-9	1	5
COc1ccc(CN(CC2CCC(C(=O)O)CC2)C(=S)Nc2cc(C)cc(C)c2)cc1 (stereo not drawn)	-9	5	7	-5	4	19*
O=[N+]([O-])c1ccc(N/N=C/C=C/c2ccco2)cc1	21	29*	32*	-23	38*	-16
CCOC(=O)CSc1nnc(-c2c[nH]c3ccccc23)o1	100*	1	4	-3	-2	-17
O=C(Nc1cccc(C(F)(F)F)c1)C1CCN(S(=O)(=O)c2ccc(N3CCCC3=O)cc2)CC1	22	2	37*	-14	17	-7
CCNC(=S)NC1CC2CCCC(C1)N2CCc1ccccc1 (stereo not drawn)	37*	-23	69*	-34	0	-15
COc1ccc(Cl)cc1C1=NOC2(CCC2)C(=O)N1Cc1ccc(NC(C)=O)cc1	2	1	4	-12	12	-13
CN(Cc1cccnc1)C(=O)c1cc(COc2ccc3c(c2)CCCC3)on1	0	-1	33*	-18	15	-12
Cc1cc2[nH]c(=O)c(=O)[nH]c2cc1S(=O)(=O)N1CCC(C)CC1	-4	1	3	1	0	3
Cc1oc(S(=O)(=O)N2CCCCC2)cc1NC(=O)Nc1ccccc1	-8	3	12	-7	14	-19

Source: PubChem
